Laboratory results published in ChEMBL document CHEMBL3045650, “Design, synthesis, and 3D-QSAR analysis of novel 1,3,4-oxadiazol-2(3H)-ones as protoporphyrinogen oxidase inhibitors” (J Agric Food Chem, 2010).
pKi: −log10 of the molar value.

test system: Brassica juncea; test: Post-emergence herbicidal activity against Brassica juncea assessed as growth inhibition at emulsified concentrate of 150 g/ai ha after 15 days by greenhouse test; assay type: functional
Summary of the method: (§1)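 About 20 seeds sown 1–3 cm deep, grown at 15–30 °C and 50% RH. Dicot seedlings sprayed postemergence at the two-leaf stage with a 100 g/L emulsifiable concentrate (DMF/Tween-80) diluted in water, 150 g ai/ha. Untreated and solvent controls included. Visual rating at 15 days, three replicates.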

Structure (SMILES) | inhibition (INH)
CCOC(=O)CCSc1nc2cc(-n3nc(C(C)(C)C)oc3=O)c(Cl)cc2s1 | 70%
COC(=O)CSc1nc2cc(-n3nc(C(C)(C)C)oc3=O)c(Br)cc2s1 | 0%

test system: Polygonum humifusum; test: Post-emergence herbicidal activity against Polygonum humifusum assessed as growth inhibition at emulsified concentrate of 75 g/ai ha after 15 days by greenhouse test; assay type: functional

Structure (SMILES) | inhibition (INH)
CCOC(=O)CCSc1nc2cc(-n3nc(C(C)(C)C)oc3=O)c(Cl)cc2s1 | 70%
COC(=O)CSc1nc2cc(-n3nc(C(C)(C)C)oc3=O)c(Br)cc2s1 | 70%

test system: Eclipta prostrata; test: Post-emergence herbicidal activity against Eclipta prostrata assessed as growth inhibition at emulsified concentrate of 75 g/ai ha after 15 days by greenhouse test; assay type: functional
Summary of the method: (§2)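 Compounds were made up as 100 g/L emulsifiable concentrates in DMF with Tween-80, then diluted in water. About 20 seeds were sown 1-3 cm deep in pots and grown in a greenhouse at 15-30 °C and 50% relative humidity. Sprays were applied postemergence at the two-leaf stage. Untreated and DMF + Tween-80 solvent controls were included. Injury was scored visually 15 days after treatment, with three replicates per treatment.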

Structure (SMILES) | inhibition (INH)
CCOC(=O)CCSc1nc2cc(-n3nc(C(C)(C)C)oc3=O)c(Cl)cc2s1 | 60%
COC(=O)CSc1nc2cc(-n3nc(C(C)(C)C)oc3=O)c(Br)cc2s1 | 0%

test system: Cyperus iria; test: Post-emergence herbicidal activity against Cyperus iria assessed as growth inhibition at emulsified concentrate of 37.5 g/ai ha after 15 days by greenhouse test; assay type: functional

Structure (SMILES) | inhibition (INH)
CCOC(=O)CCSc1nc2cc(-n3nc(C(C)(C)C)oc3=O)c(Cl)cc2s1 | 40%
COC(=O)CSc1nc2cc(-n3nc(C(C)(C)C)oc3=O)c(Br)cc2s1 | 40%

test system: Amaranthus retroflexus; test: Post-emergence herbicidal activity against Amaranthus retroflexus assessed as growth inhibition at emulsified concentrate of 37.5 g/ai ha after 15 days by greenhouse test; assay type: functional; summary of the method: as §2

Structure (SMILES) | inhibition (INH)
CCOC(=O)CCSc1nc2cc(-n3nc(C(C)(C)C)oc3=O)c(Cl)cc2s1 | 50%
COC(=O)CSc1nc2cc(-n3nc(C(C)(C)C)oc3=O)c(Br)cc2s1 | 50%

test system: Abutilon theophrasti; test: Post-emergence herbicidal activity against Abutilon theophrasti (velvetleaf) assessed as growth inhibition at emulsified concentrate of 37.5 g/ai ha after 15 days by greenhouse test; assay type: functional

Structure (SMILES) | inhibition (INH)
CCOC(=O)CCSc1nc2cc(-n3nc(C(C)(C)C)oc3=O)c(Cl)cc2s1 | 0%
COC(=O)CSc1nc2cc(-n3nc(C(C)(C)C)oc3=O)c(Br)cc2s1 | 0%

test system: Poa annua; test: Post-emergence herbicidal activity against Poa annua assessed as growth inhibition at emulsified concentrate of 150 g/ai ha after 15 days by greenhouse test; assay type: functional
Summary of the method: (§3)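 About 20 seeds sown 1–3 cm deep, grown at 15–30 °C and 50% RH. Monocot seedlings sprayed postemergence at the one-leaf stage with a 100 g/L emulsifiable concentrate (DMF/Tween-80) diluted in water, 150 g ai/ha. Untreated and solvent controls included. Visual rating at 15 days, three replicates.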

Structure (SMILES) | inhibition (INH)
CCOC(=O)CCSc1nc2cc(-n3nc(C(C)(C)C)oc3=O)c(Cl)cc2s1 | 0%
COC(=O)CSc1nc2cc(-n3nc(C(C)(C)C)oc3=O)c(Br)cc2s1 | 0%

test system: Rumex acetosa; test: Post-emergence herbicidal activity against Rumex acetosa assessed as growth inhibition at emulsified concentrate of 150 g/ai ha after 15 days by greenhouse test; assay type: functional

Structure (SMILES) | inhibition (INH)
CCOC(=O)CCSc1nc2cc(-n3nc(C(C)(C)C)oc3=O)c(Cl)cc2s1 | 70%
COC(=O)CSc1nc2cc(-n3nc(C(C)(C)C)oc3=O)c(Br)cc2s1 | 60%

test system: Cyperus iria; test: Post-emergence herbicidal activity against Cyperus iria assessed as growth inhibition at emulsified concentrate of 75 g/ai ha after 15 days by greenhouse test; assay type: functional

Structure (SMILES) | inhibition (INH)
CCOC(=O)CCSc1nc2cc(-n3nc(C(C)(C)C)oc3=O)c(Cl)cc2s1 | 50%
COC(=O)CSc1nc2cc(-n3nc(C(C)(C)C)oc3=O)c(Br)cc2s1 | 40%

test system: Eclipta prostrata; test: Post-emergence herbicidal activity against Eclipta prostrata assessed as growth inhibition at emulsified concentrate of 37.5 g/ai ha after 15 days by greenhouse test; assay type: functional; summary of the method: as §2

Structure (SMILES) | inhibition (INH)
CCOC(=O)CCSc1nc2cc(-n3nc(C(C)(C)C)oc3=O)c(Cl)cc2s1 | 50%
COC(=O)CSc1nc2cc(-n3nc(C(C)(C)C)oc3=O)c(Br)cc2s1 | 0%

test system: Rumex acetosa; test: Post-emergence herbicidal activity against Rumex acetosa assessed as growth inhibition at emulsified concentrate of 75 g/ai ha after 15 days by greenhouse test; assay type: functional

Structure (SMILES) | inhibition (INH)
CCOC(=O)CCSc1nc2cc(-n3nc(C(C)(C)C)oc3=O)c(Cl)cc2s1 | 70%
COC(=O)CSc1nc2cc(-n3nc(C(C)(C)C)oc3=O)c(Br)cc2s1 | 50%

test system: Brassica juncea; test: Post-emergence herbicidal activity against Brassica juncea assessed as growth inhibition at emulsified concentrate of 37.5 g/ai ha after 15 days by greenhouse test; assay type: functional; summary of the method: as §2

Structure (SMILES) | inhibition (INH)
CCOC(=O)CCSc1nc2cc(-n3nc(C(C)(C)C)oc3=O)c(Cl)cc2s1 | 60%
COC(=O)CSc1nc2cc(-n3nc(C(C)(C)C)oc3=O)c(Br)cc2s1 | 0%

test system: Echinochloa crus-galli; test: Post-emergence herbicidal activity against Echinochloa crus-galli (barnyard grass) assessed as growth inhibition at emulsified concentrate of 150 g/ai ha after 15 days by greenhouse test; assay type: functional; summary of the method: as §3

Structure (SMILES) | inhibition (INH)
CCOC(=O)CCSc1nc2cc(-n3nc(C(C)(C)C)oc3=O)c(Cl)cc2s1 | 0%
COC(=O)CSc1nc2cc(-n3nc(C(C)(C)C)oc3=O)c(Br)cc2s1 | 0%

test system: Amaranthus retroflexus; test: Post-emergence herbicidal activity against Amaranthus retroflexus assessed as growth inhibition at emulsified concentrate of 75 g/ai ha after 15 days by greenhouse test; assay type: functional; summary of the method: as §2

Structure (SMILES) | inhibition (INH)
CCOC(=O)CCSc1nc2cc(-n3nc(C(C)(C)C)oc3=O)c(Cl)cc2s1 | 60%
COC(=O)CSc1nc2cc(-n3nc(C(C)(C)C)oc3=O)c(Br)cc2s1 | 60%

test system: Cyperus iria; test: Post-emergence herbicidal activity against Cyperus iria assessed as growth inhibition at emulsified concentrate of 150 g/ai ha after 15 days by greenhouse test; assay type: functional

Structure (SMILES) | inhibition (INH)
CCOC(=O)CCSc1nc2cc(-n3nc(C(C)(C)C)oc3=O)c(Cl)cc2s1 | 60%
COC(=O)CSc1nc2cc(-n3nc(C(C)(C)C)oc3=O)c(Br)cc2s1 | 50%

test system: Polygonum humifusum; test: Post-emergence herbicidal activity against Polygonum humifusum assessed as growth inhibition at emulsified concentrate of 150 g/ai ha after 15 days by greenhouse test; assay type: functional

Structure (SMILES) | inhibition (INH)
CCOC(=O)CCSc1nc2cc(-n3nc(C(C)(C)C)oc3=O)c(Cl)cc2s1 | 70%
COC(=O)CSc1nc2cc(-n3nc(C(C)(C)C)oc3=O)c(Br)cc2s1 | 70%

test system: Eclipta prostrata; test: Post-emergence herbicidal activity against Eclipta prostrata assessed as growth inhibition at emulsified concentrate of 150 g/ai ha after 15 days by greenhouse test; assay type: functional; summary of the method: as §1

Structure (SMILES) | inhibition (INH)
CCOC(=O)CCSc1nc2cc(-n3nc(C(C)(C)C)oc3=O)c(Cl)cc2s1 | 60%
COC(=O)CSc1nc2cc(-n3nc(C(C)(C)C)oc3=O)c(Br)cc2s1 | 0%

test system: Amaranthus retroflexus; test: Post-emergence herbicidal activity against Amaranthus retroflexus assessed as growth inhibition at emulsified concentrate of 150 g/ai ha after 15 days by greenhouse test; assay type: functional; summary of the method: as §1

Structure (SMILES) | inhibition (INH)
CCOC(=O)CCSc1nc2cc(-n3nc(C(C)(C)C)oc3=O)c(Cl)cc2s1 | 80%
COC(=O)CSc1nc2cc(-n3nc(C(C)(C)C)oc3=O)c(Br)cc2s1 | 80%

test system: Abutilon theophrasti; test: Post-emergence herbicidal activity against Abutilon theophrasti (velvetleaf) assessed as growth inhibition at emulsified concentrate of 75 g/ai ha after 15 days by greenhouse test; assay type: functional

Structure (SMILES) | inhibition (INH)
CCOC(=O)CCSc1nc2cc(-n3nc(C(C)(C)C)oc3=O)c(Cl)cc2s1 | 0%
COC(=O)CSc1nc2cc(-n3nc(C(C)(C)C)oc3=O)c(Br)cc2s1 | 0%

test system: Polygonum humifusum; test: Post-emergence herbicidal activity against Polygonum humifusum assessed as growth inhibition at emulsified concentrate of 37.5 g/ai ha after 15 days by greenhouse test; assay type: functional

Structure (SMILES) | inhibition (INH)
CCOC(=O)CCSc1nc2cc(-n3nc(C(C)(C)C)oc3=O)c(Cl)cc2s1 | 70%
COC(=O)CSc1nc2cc(-n3nc(C(C)(C)C)oc3=O)c(Br)cc2s1 | 60%

test system: Abutilon theophrasti; test: Post-emergence herbicidal activity against Abutilon theophrasti (velvetleaf) assessed as growth inhibition at emulsified concentrate of 150 g/ai ha after 15 days by greenhouse test; assay type: functional

Structure (SMILES) | inhibition (INH)
CCOC(=O)CCSc1nc2cc(-n3nc(C(C)(C)C)oc3=O)c(Cl)cc2s1 | 0%
COC(=O)CSc1nc2cc(-n3nc(C(C)(C)C)oc3=O)c(Br)cc2s1 | 0%

test system: Brassica juncea; test: Post-emergence herbicidal activity against Brassica juncea assessed as growth inhibition at emulsified concentrate of 75 g/ai ha after 15 days by greenhouse test; assay type: functional; summary of the method: as §2

Structure (SMILES) | inhibition (INH)
CCOC(=O)CCSc1nc2cc(-n3nc(C(C)(C)C)oc3=O)c(Cl)cc2s1 | 60%
COC(=O)CSc1nc2cc(-n3nc(C(C)(C)C)oc3=O)c(Br)cc2s1 | 0%

test system: Digitaria sanguinalis; test: Post-emergence herbicidal activity against Digitaria sanguinalis (hairy crabgrass) assessed as growth inhibition at emulsified concentrate of 150 g/ai ha after 15 days by greenhouse test; assay type: functional; summary of the method: as §3

Structure (SMILES) | inhibition (INH)
CCOC(=O)CCSc1nc2cc(-n3nc(C(C)(C)C)oc3=O)c(Cl)cc2s1 | 0%
COC(=O)CSc1nc2cc(-n3nc(C(C)(C)C)oc3=O)c(Br)cc2s1 | 0%

test system: Rumex acetosa; test: Post-emergence herbicidal activity against Rumex acetosa assessed as growth inhibition at emulsified concentrate of 37.5 g/ai ha after 15 days by greenhouse test; assay type: functional

Structure (SMILES) | inhibition (INH)
CCOC(=O)CCSc1nc2cc(-n3nc(C(C)(C)C)oc3=O)c(Cl)cc2s1 | 60%
COC(=O)CSc1nc2cc(-n3nc(C(C)(C)C)oc3=O)c(Br)cc2s1 | 40%

biological target: T1, Protoporphyrinogen oxidase (Homo sapiens, UniProt P50336); test: Inhibition of Homo sapiens (human) recombinant protoporphyrinogen oxidase expressed in Escherichia coli JM109 assessed as oxidation of protoporphyrinogen IX substrate by fluorescence assay
T1 sequence (P50336 whole entry): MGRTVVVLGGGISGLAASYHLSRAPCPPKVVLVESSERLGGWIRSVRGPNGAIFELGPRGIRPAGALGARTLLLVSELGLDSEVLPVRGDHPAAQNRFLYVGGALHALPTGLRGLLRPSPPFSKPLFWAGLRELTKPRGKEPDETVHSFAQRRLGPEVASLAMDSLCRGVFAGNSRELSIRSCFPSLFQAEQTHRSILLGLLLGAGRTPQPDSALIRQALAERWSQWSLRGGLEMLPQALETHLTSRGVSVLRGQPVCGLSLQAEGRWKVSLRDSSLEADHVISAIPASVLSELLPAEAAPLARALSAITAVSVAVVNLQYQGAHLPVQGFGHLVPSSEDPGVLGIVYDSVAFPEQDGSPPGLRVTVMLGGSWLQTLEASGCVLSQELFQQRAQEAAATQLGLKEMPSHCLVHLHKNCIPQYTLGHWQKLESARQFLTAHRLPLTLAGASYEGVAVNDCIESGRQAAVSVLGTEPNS

Structure (SMILES) | pKi
CCOC(=O)CCSc1nc2cc(-n3nc(C(C)(C)C)oc3=O)c(Cl)cc2s1 | 6.60
COC(=O)CSc1nc2cc(-n3nc(C(C)(C)C)oc3=O)c(Br)cc2s1 | 5.13
